Screening results: PubChem BioAssay, several laboratories
aDG glyco act: activators of alpha-DG glycosylation, primary screen, uHTS, Pro5-aDG cells, AlphaScreen. alpha-DG glycosylation AlphaScreen (IIH6); 0% Pro5, 100% B10-LARGE cell signal. activation, % at 10 µM. 360,000 compounds, 0.22% hits;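 active = activation of at least 8% versus controls, or a plate z-score of at least 8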;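 note: Pro5 are CHO cells carrying HIG-tagged alpha-DG that lacks glycosylation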
proCasp3 act: activators of human procaspase-3 D3A mutant, primary screen, biochemical, absorbance, PC-3 D3A mutant, single concentration; recombinant procaspase-3 D3A, Ac-DEVD-pNA absorbance 405 nm; activation, % at 8.5 µM; Caspase-3 (Homo sapiens), P42574; 330,000 compounds, 0.11% hits;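 active = activation above the mean of all tested compounds plus 3 SD, cut at about 21% in these data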;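 note: 0% = DMSO alone and 100% = DMSO wells spiked with extra 5 µM PC-3 D3A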
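Assay system: Procaspase-3 D3A mutant, all three cleavage aspartates alanine. Buffer or medium: Zinc-free HEPES saline buffer with Triton X-100. Times: 1 h compound preincubation, 2 h substrate hydrolysis at 25 °C. Measured by: 405 nm absorbance of p-nitroaniline, reads at 0 and 120 min. Read-out basis: percent activation relative to control range. Replicates: singlicate.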
proCasp7 act: procaspase-7 activators, primary screen, counter-screen for procaspase-3 activator project, biochemical, absorbance, HTS, human; Caspase-7 (Homo sapiens), P55210; recombinant procaspase-7, Ac-DEVD-pNA absorbance 405 nm; D23A/D198A/D206A triple mutant, cannot self-cleave; scale: DMSO 0, 5 µM enzyme 100; activation, % at 8.5 µM; 330,000 compounds, 0.093% hits;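 active = percent activation above the screen-wide mean plus 3 SD, cut at about 25% in these data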
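Detection: p-Nitroaniline absorbance at 405 nm, read at 0 and 120 min; system: Uncleavable procaspase-7 mutant enzyme; evaluation: % activation from two-timepoint absorbance difference, scaled to controls; times: 1 h enzyme–compound preincubation and 2 h substrate reaction, both 25 °C; buffer or medium: Zinc-free HEPES pH 7.4 with 300 mM NaCl, 0.01% Triton X-100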
CaV13 ICDI inh: Primary screen for inhibitors of IQ motif and Ca2+-dependent inactivation inhibitor domain binding in CACNA1D, Förster resonance energy transfer in living cells, …. 340,000 compounds, 0.098% hits. HEK cells, CFP/YFP FRET ICDI-IQ, plate reader, 10 min; percent FRET-ratio fall versus neutral wells. inhibition, % at 12.3 µM;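 active = mean replicate inhibition of at least 30% and at least 1% of replicates passing that level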;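 note: 0% = median of the neutral control wells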
GRK2 aptamer HTS: compounds blocking aptamer binding on GRK2 – biochemical, human GRK2, bead flow cytometry, HTS, primary screen; Beta-adrenergic receptor kinase 1 (Homo sapiens), P25098; FAM-aptamer displacement from GRK2; inhibition of aptamer binding, % at 10 µM; 330,000 compounds, 0.59% hits;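 active = inhibition of aptamer binding above 40%, roughly 3 SD of noise, on plates passing a quality check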;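 note: median bead fluorescence of bound FAM aptamer so fluorescent compounds give negative values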
Target sequence (P25098 whole entry, looked up): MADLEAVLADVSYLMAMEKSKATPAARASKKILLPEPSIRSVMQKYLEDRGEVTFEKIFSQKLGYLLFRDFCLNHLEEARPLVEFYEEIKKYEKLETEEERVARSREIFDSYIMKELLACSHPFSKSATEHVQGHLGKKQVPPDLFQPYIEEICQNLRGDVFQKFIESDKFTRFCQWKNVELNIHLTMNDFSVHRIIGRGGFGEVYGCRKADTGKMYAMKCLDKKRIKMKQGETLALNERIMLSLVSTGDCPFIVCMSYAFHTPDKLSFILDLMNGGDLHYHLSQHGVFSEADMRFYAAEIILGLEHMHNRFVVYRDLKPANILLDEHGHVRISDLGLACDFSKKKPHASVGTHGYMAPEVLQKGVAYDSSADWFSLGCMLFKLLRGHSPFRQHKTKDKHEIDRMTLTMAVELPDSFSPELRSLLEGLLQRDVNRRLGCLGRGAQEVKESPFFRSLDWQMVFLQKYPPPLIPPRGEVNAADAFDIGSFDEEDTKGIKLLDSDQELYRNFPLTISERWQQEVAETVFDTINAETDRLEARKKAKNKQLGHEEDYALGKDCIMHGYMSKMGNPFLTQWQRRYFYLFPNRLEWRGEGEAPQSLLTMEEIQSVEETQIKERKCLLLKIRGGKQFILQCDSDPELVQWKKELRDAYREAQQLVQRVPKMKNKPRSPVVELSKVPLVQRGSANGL
T cell HTS: modulators of CD8 T cell-vesicle binding, primary screen, mouse 2C CD8+ T cells, flow cytometry; response (vesicle binding), % at 7 µM; 2C CD8+ T cell-vesicle binding; active compounds read low; 330,000 compounds, 0.068% hits;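 active = response, share of CD8 T cells binding vesicles, and their 90th percentile fluorescence all below set limits, cut at about 80% in these data, passing the limit was not always enough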;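 note: values below 100% mean blocked vesicle binding to the CD8+ T cells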
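Material: 2C TCR transgenic mouse naive CD8+ T cells, MACS-purified. Also added: QL9-charged Drosophila Ld/ICAM-1/B7-1 vesicles. Timing: binding 1.5 h at 37 °C. Measured by: high-throughput flow cytometry with anti-B7-1 and anti-CD8 staining. Read-out: percent CD8+ FL2 mean versus row control. Controls: Unloaded micro-vesicles (low), QL9 vesicles with 0.7% DMSO (high).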
GRK2 CP1: GRK2 aptamer-displacing inhibitors, retest, confirmation, biochemical, cherry pick 1, bead flow cytometry; shares compounds with GRK2 aptamer HTS; bead-bound GRK2, FAM-aptamer displacement; aptamer displacement, % at 10 µM; 2,000 compounds, 4% hits;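 active = aptamer displacement above 40%, near three times the noise of non-fluorescent compounds, on plates passing quality checks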;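 note: negative values mostly reflect intrinsic compound fluorescence rather than true enhancement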
Aptamer quench 1: quenches fluorescent RNA aptamer, GRK2 hit artifact; Fluorescent RNA aptamer beads, quenching, flow cytometry; active compounds read high; shares compounds with GRK2 aptamer HTS; 110 tested, under 10 active; fluorescence change (kMESF span), kMESF (test concentration not listed);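 active = compounds whose bead fluorescence drops by more than 37 kMESF across the dose range, marking them as dye quenchers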
FAM quench CP1: counter-screen for GRK2 aptamer inhibitors: fluorescent aptamer quenchers. Carboxyfluorescein RNA aptamer on beads, flow cytometry quenching; active compounds read low. fluorescence response (% of DMSO), % at 10 µM. 2,000 tested, under 10 active. shares compounds with GRK2 aptamer HTS;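 active = compounds that quench the bead-bound fluorescent RNA probe, cutting fluorescence to under half of the solvent control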;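 note: counterscreen run without GRK2 so only probe quenching by compound is measured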
GRK2 confirm 2: GRK2 aptamer-displacing inhibitors, hit retest, confirmation, biochemical, cherry pick 2, bead flow cytometry; inhibition of aptamer binding, % at 10 µM; shares compounds with GRK2 aptamer HTS; 360 tested, under 10 active; bead-bound GRK2, FAM-aptamer displacement;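 active = inhibition of aptamer binding above 40%, about triple the noise seen with nonglowing compounds, on plates passing quality control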;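 note: negative values mostly come from compounds that fluoresce themselves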
FAM quench SP: counter-screen for GRK2 binding hits: quenchers of fluorescent RNA aptamer | shares compounds with GRK2 aptamer HTS | carboxyfluorescein RNA aptamer beads, flow cytometry quenching; active compounds read low | fluorescence response vs DMSO, % at 10 µM | 360 tested, under 10 active | AID 588494;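 active = response vs DMSO under 50%, meaning signal dropped by over half, treated as fluorescence quencher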;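 note: labelled aptamer on streptavidin beads without GRK2 as a quench counter-screen; 100% = bead fluorescence of DMSO wells and lower means quenching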
Numbers without * were called inactive; i = inactive; nt = no result shown. Compounds with a hit are over-represented: about 1.1% of the library has one in this group of screens.

SMILES | aDG glyco act | proCasp3 act | proCasp7 act | CaV13 ICDI inh | GRK2 aptamer HTS | T cell HTS | GRK2 CP1 | FAM quench CP1 | others
COc1ccc(/C=C/C(=O)c2cccc(-n3cnnn3)c2)cc1O | 0 | -2 | -9 | -7 | 98* | 214 | 0 | 100
Cc1cc(NC(=O)Nc2ccc3c(ccn3C)c2)sn1 | 0 | 5 | 0 | -5 | 0 | 457 | 0 | 99
Nc1c(C(=O)NCCc2ccccc2)nnn1Cc1ccc(Br)cc1F | 0 | 7 | 10 | -14 | 50* | 473 | -7 | 103
CC1(C)CC(N=Cc2c(O)n(Cc3ccc4c(c3)OCO4)c(=O)c3ccccc23)CC(C)(C)N1 | 0 | 3 | 8 | 6 | 0 | 285 | nt | nt
O=C(Nc1ccccc1)C(=O)Nc1ccccn1 | 0 | 11 | 6 | -6 | 47* | 191 | 0 | 92
CCOc1ccc2nc(N3C(=O)CNC3=S)sc2c1 | 0 | -9 | -8 | -5 | nt | 94 | nt | nt
O=C(COC(=O)CNC(=O)c1ccc([N+](=O)[O-])o1)Nc1ncc(Cl)cc1Cl | 0 | 1 | 3 | -2 | 55* | 649 | -1 | 99
COc1ccc(C2C3C=CCC(c4cccc(-c5ccc(C)cc5)c4)C3C(=O)N2Cc2ccccc2)cc1Cl (stereo not drawn) | 0 | 4 | 10 | -5 | 3 | 574 | -3 | 97
Cc1ccc(NC(=O)CN2C(=O)N/C(=C/c3cccn3-c3ccc(C(=O)O)cc3)C2=O)cc1 | 0 | -6 | -2 | -6 | 96* | 481 | 86* | 95 | Aptamer quench 1=-0.9
CCOc1ccc(NS(=O)(=O)c2ccc3[nH]c(=O)[nH]c3c2)cc1 | 0 | 3 | 1 | -5 | 50* | 565 | -3 | 96
CCOC(=O)C1CCN(C(=S)Nc2ccc(S(N)(=O)=O)cc2)CC1 | 0 | -9 | -16 | -5 | 0 | 235 | nt | nt
Cc1nc(C(=O)NCc2ccccc2)sc1C1(C)CC(c2ccccc2)=NO1 (stereo not drawn) | 0 | 8 | 1 | -10 | 2 | 568 | -1 | 101
CN(c1ccccc1)S(=O)(=O)c1ccc(C(=O)N2CCCC2)cc1 | 0 | 3 | 11 | -2 | 58* | 262 | 0 | 101
COc1cccc(N2CC(C(=O)Nc3ccc(C(=O)OC(C)C)cc3)CC2=O)c1 (stereo not drawn) | 0 | 3 | 4 | -5 | 73* | 134 | 1 | 101
COc1ccc(C(=O)Nc2ccccc2NC(=O)c2ccco2)c(OC)c1 | -1 | 1 | 1 | -2 | 0 | 407 | nt | nt
CN(CC(=O)Nc1ccc(N2CCOCC2)cc1)C(=O)CCc1ccccc1Cl | 0 | 1 | 3 | -4 | 0 | 279 | -1 | 98
CCOc1cc(N2CCOCC2)c(OCC)cc1NC(=O)c1ccc(S(C)(=O)=O)cc1 | 0 | 0 | 6 | -23 | 90* | 411 | 5 | 106
N#Cc1ccc(-c2ccc(OCC(O)CN3CCCCC3)cc2)cc1 (stereo not drawn) | 0 | -2 | 5 | -13 | 0 | 223 | nt | nt
CC(=O)Nc1ccc(Oc2ccc([N+](=O)[O-])cc2Cl)cc1 | 0 | -6 | 7 | -4 | 0 | 188 | nt | nt
CCCCN(C(=O)c1cccc(S(=O)(=O)N2CCN(C)CC2)c1)c1c(N)n(CCCC)c(=O)[nH]c1=O | 0 | 1 | 4 | -5 | 0 | 175 | nt | nt
O=C(O)c1ccc(N2C(=O)c3cccc4c(C(=O)O)ccc(c34)C2=O)cc1 | 0 | -2 | -6 | -7 | 70* | 630 | 30 | 107
O=C(Nc1ccc(F)cc1)c1cc2cc(Cl)ccc2[nH]1 | 1 | 1 | -4 | -18 | 58* | 284 | nt | nt | GRK2 confirm 2=-25;FAM quench SP=100
CCC(C)(C)n1nnnc1C(c1ccc2ncccc2c1)N1CCN(c2nc3ccccc3s2)CC1 (stereo not drawn) | 0 | -7 | -11 | -4 | 25 | 482 | 3 | 75
COc1cc(/C=N/NC(=O)C(=O)/C=C2\NC3(CCCC3)Cc3ccccc32)ccc1O | 0 | -7 | -13 | -15 | 2 | 330 | nt | nt
O=[N+]([O-])c1ccc(OCC(O)CN2CCN(c3ccccc3F)CC2)cc1 (stereo not drawn) | 0 | 10 | 7 | -3 | 0 | 238 | nt | nt
CC(C)(C)C(Cn1ccnc1)NC(=O)c1ccc2nc(C3CC3)oc2c1 (stereo not drawn) | 0 | 5 | 1 | nt | 4 | 349 | nt | nt
O=C(NC(=S)NCc1ccccc1)c1ccc2c(c1)OCO2 | 0 | 2 | -11 | -5 | 94* | 250 | nt | nt | GRK2 confirm 2=-35;FAM quench SP=100
COC(=O)c1cc2c(c3c4cc(OC)ccc4n(S(=O)(=O)c4cccc(C)c4)c13)C(=O)N(Cc1ccccc1OC)C2 | nt | nt | nt | -4 | nt | nt | nt | nt
O=C(C1Cc2ccccc2CN1S(=O)(=O)c1cccs1)N1CCCCC1 (stereo not drawn) | 1 | 12 | -9 | -4 | 0 | 597 | nt | nt
Nc1nc(NCCO)nc(NCc2ccccc2)c1[N+](=O)[O-] | 0 | -3 | -7 | nt | 97* | 142 | 4 | 96
